Measured values reported in ChEMBL document CHEMBL1154242, “ent-Kaurane and cembrane diterpenoids from Isodon sculponeatus and their cytotoxicity” (J Nat Prod, 2009).

Key:
Assay type in all cases: functional, cell-based
K562 = assay: Cytotoxicity against human K562 cells after 48 hrs; settings: K562, 48 h
Summary of the method: (§1)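 Cells from the Shanghai Cell Bank were kept in RPMI1640 with 15% hormone-free heat-inactivated FBS, 2 mM glutamine, 100 U/mL penicillin G and 100 µg/mL streptomycin. Seeding was 5 × 10^4 cells/mL for K562 and 4 × 10^4 cells/mL for A549 and HepG2. Cells were exposed to compound for 48 h, and viability was read by CCK-8 at 450 and 650 nm. IC50 values come from triplicate experiments.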

A549 = assay: Cytotoxicity against human A549 cells after 48 hrs; settings: A549, 48 h; summary of the method: as §1
HepG2 = assay: Cytotoxicity against human HepG2 cells after 48 hrs; settings: HepG2, 48 h; summary of the method: as §1

Row | Compound | IC50 (K562) | IC50 (A549) | IC50 (HepG2)
1 | C[C@]12CC[C@@H]3OC(=O)[C@@]45C[C@@H](C[C@@H](O)[C@H]4[C@]34CO[C@H](OC1)[C@H]24)[C@@]1(CCC2=C(O1)[C@]13C[C@H]2C[C@@H](O)[C@H]1[C@]12CO[C@@H]4OC[C@](C)(CC[C@@H]1OC3=O)[C@@H]42)C5=O [SCULPONIN D] | 1500 nM | 1000 nM | 1120 nM
2 | C=C1C(=O)[C@]23C[C@H]1C[C@H](O)[C@H]2[C@@]12CO[C@@H](O)[C@@H]1C(C)(C)CC[C@@H]2OC3=O [EPINODOSIN] | 560 nM | 2100 nM | 1620 nM
3 | C=C1C(=O)[C@]23C[C@H]1C[C@@H](O)[C@H]2[C@]12CO[C@H]4O[C@@H](O)[C@](C)(CC[C@@H]1OC3=O)[C@@H]42 [SCULPONIN G] | > 10000 nM | > 10000 nM | > 10000 nM
4 | C=C1C(O)[C@]23C[C@H]1C[C@H](O)[C@H]2[C@]12CCC[C@@](C)(CO)[C@H]1[C@H](O)[C@]3(O)OC2 (some centres undefined) [SCULPONIN K] | > 10000 nM | > 10000 nM | > 10000 nM
5 | C=C1[C@@H]2C[C@H](O)[C@@H]3[C@](C2)(C(=O)OC2O[C@H](O)[C@@H]4[C@@](C)(CO)CC[C@H](O)[C@]243)[C@@H]1O (some centres undefined) [SCULPONEATIN D] | > 10000 nM | > 10000 nM | > 10000 nM
6 | C=C1C(=O)[C@]23C[C@H]1C[C@@H](O)[C@H]2[C@]12CO[C@@H]4OC[C@](C)(CC[C@@H]1OC3=O)[C@@H]42 [SCULPONEATIN A] | 1620 nM | 1900 nM | 1770 nM
7 | CC1(C)CC[C@@H]2OC(=O)[C@@]34C[C@@H](C[C@H](O)[C@H]3[C@]23CO[C@@H](O)[C@H]13)[C@@H](CO)C4=O [MAOYECRYSTAL D] | > 10000 nM | > 10000 nM | > 10000 nM
8 | C=C1[C@@H](O)[C@]23[C@H](O)[C@H]1CC[C@H]2[C@@]12CO[C@@]3(O)[C@@H](O)[C@@H]1C(C)(C)CC[C@@H]2O [ENMENOL] | > 10000 nM | > 10000 nM | > 10000 nM
9 | C=C1C(=O)[C@]23C[C@H]1C[C@@H](O)[C@H]2[C@]12CO[C@@H]4O[C@H](O)[C@](C)(CC[C@@H]1OC3=O)[C@@H]42 [SCULPONIN H] | > 10000 nM | > 10000 nM | > 10000 nM
10 | C=C1[C@@H]2C[C@@H](O)[C@@H]3[C@](C2)(C(=O)O[C@H]2CC[C@@]4(C)[C@H](O)O[C@H]5OC[C@]23[C@H]54)[C@@H]1O [SCULPONIN I] | > 10000 nM | > 10000 nM | > 10000 nM
11 | CC1(C)[C@H]2[C@H](O)OC[C@@]23[C@H](C[C@@H]1O)OC(=O)[C@@]12C[C@@H](C[C@@H](O)[C@H]13)[C@@]1(CCC3=C(O1)[C@]14C[C@H]3C[C@@H](O)[C@H]1[C@]13CO[C@@H]5OC[C@](C)(CC[C@@H]1OC4=O)[C@@H]53)C2=O [SCULPONIN E] | 2000 nM | 1850 nM | 1620 nM
12 | C=C1C(=O)O[C@H]2/C=C(\C)C[C@@H]3C=C(C/C=C/[C@@](C)(OO)CC[C@H]12)C(=O)O3 | 1200 nM | 1550 nM | 900 nM
13 | C=C1C(=O)O[C@H]2/C=C(\C)C[C@@H]3C=C(CC[C@@H](OO)C(=C)CC[C@H]12)C(=O)O3 | 4300 nM | 4180 nM | 3110 nM
14 | C=C1C(=O)[C@]23C[C@H]1CC[C@H]2[C@@]12CO[C@@H](O)[C@@H]1C(C)(C)[C@@H](O)C[C@@H]2OC3=O [ENEMIN] | 1620 nM | > 10000 nM | 2020 nM
15 | C=C1[C@@H]2C[C@@H](O)[C@@H]3[C@](C2)(C(=O)O[C@H]2CC[C@@]4(C)CO[C@H]5OC[C@]23[C@H]54)[C@@H]1O [SCULPONEATIN B] | > 10000 nM | > 10000 nM | > 10000 nM
16 | C=C1[C@@H]2C[C@H](O)[C@@H]3[C@](C2)(C(=O)O[C@H]2C[C@H](O)C(C)(C)[C@H]4[C@H](O)OC[C@@]243)[C@@H]1OC(C)=O [SCULPONIN F] | > 10000 nM | > 10000 nM | > 10000 nM
17 | C=C1[C@@H]2C[C@@H](O)[C@@H]3[C@](C2)(C(=O)O[C@H]2C[C@H](O)C(C)(C)[C@H]4[C@H](O)OC(=O)[C@@]243)[C@@H]1O [EMEMOGIN] | > 10000 nM | > 10000 nM | > 10000 nM
18 | C=C1[C@@H]2C[C@@H](O)[C@H]3[C@@]45CO[C@@](O)([C@@H](O)[C@@H]4C(C)(C)CC[C@@H]5O)[C@]3(C2)[C@@H]1O [NERVOSANIN B] | > 10000 nM | > 10000 nM | > 10000 nM
19 | C=C1C(=O)O[C@H]2/C=C(\C)C[C@@H]3C=C(CC/C=C(\C)CC[C@H]12)C(=O)O3 | 1250 nM | 1960 nM | 1400 nM
20 | C=C1C(=O)[C@]23C[C@H]1C[C@@H](O)[C@H]2[C@@]1(COC3=O)[C@@H]2[C@H]3OC[C@]2(C)CC[C@H]1O3 [SCULPONEATIN C] | 780 nM | 2730 nM | 680 nM
21 | C=C1[C@@H]2C[C@@H](O)[C@@H]3[C@](C2)(C(=O)O[C@H]2CC[C@]4(C)[C@H]5[C@H](OC[C@@]253)O[C@@H]4O)[C@@H]1O [SCULPONIN J] | > 10000 nM | > 10000 nM | > 10000 nM
22 | C=C1[C@@H]2CC(=O)[C@H]3[C@]45C=CC[C@@](C)(CO)[C@H]4[C@H](O)[C@](O)(OC5)[C@]3(C2)[C@@H]1O [SCULPONIN L] | > 10000 nM | > 10000 nM | > 10000 nM
23 | C=C1C(=O)[C@]23C[C@H]1C[C@@H](O)[C@H]2[C@@]12CO[C@@H](O)[C@@H]1C(C)(C)CC[C@@H]2OC3=O [NODOSIN] | 540 nM | > 10000 nM | 1920 nM
